Compound activity (PubChem BioAssay)
In the library only some 2.3% were active in any assay of this set; here they are far more common.
TRPC6 activator: mouse TRPC6 channel activators, primary screen, cell-based, HEK293, membrane potential dye. Short transient receptor potential channel 6 (Mus musculus), Q61143. HEK293-TRPC6 membrane potential dye fluorescence; stronger effect = higher value. B-score at 10 µM. 310,000 compounds, 0.13% hits. AID 2550, 2010;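 active means B-score of the integrated fluorescence ratio above library mean plus 3 SD, and starting fluorescence ratio within library mean plus 5 SD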;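 further: higher score means more depolarization so channel activation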
TRPC4 potent: positive allosteric modulators of TRPC4, primary screen, cell-based, mouse TRPC4beta, HEK293 mu-opioid, Fluo-4 calcium; Short transient receptor potential channel 4 (Mus musculus), Q9QUQ5; DAMGO EC20, Fluo-4 Ca2+ flux; stronger effect = higher value; B-score at 10 µM; 310,000 compounds, 0.42% hits; AID 2227, 2009;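 active means B-score of calcium response area above 5 SD of library B-scores, with initial fluorescence ratio within 5 SD of library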;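 further: B-score of integrated fluorescence ratio over time as area under calcium response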
TRPC4 act: activators of mouse TRPC4 channel, primary screen, Fluo4 calcium, HEK293 TRPC4beta/mu-opioid cells. Short transient receptor potential channel 4 (Mus musculus), Q9QUQ5. Fluo4 calcium fluorescence; stronger effect = higher value. B-score at 10 µM. 310,000 compounds, 0.49% hits. AID 2237, 2010;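 active means B-score above 5 SD of library B-scores, and initial fluorescence ratio not above library mean plus 5 SD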;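 further: positive B-score marks a calcium rise read as TRPC4 activation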
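Incubation: 45 min room-temperature Fluo4 loading, 110 s read / System: HEK293 cells stably co-expressing mouse TRPC4beta and mu-opioid receptor / Signal: Fluo4 fluorescence, kinetic / Control set: buffer (low) and maximal DAMGO (high) / Measure: integrated baseline-normalised fluorescence ratio, converted to per-well B score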
TRPC4 inh: inhibitors of mouse TRPC4 channel, primary screen, Fluo4 calcium, HEK293 TRPC4beta/mu-opioid cells; Short transient receptor potential channel 4 (Mus musculus), Q9QUQ5; B-score at 10 µM; DAMGO-evoked Fluo4 calcium flux; stronger effect = lower value; 300,000 compounds, 0.39% hits; AID 2247, 2010;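 active means B-score over 3 SD under the library average, no early fluorescence shift, positive overall ratio signal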
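Test system – stable TRPC4beta/mu-opioid receptor HEK293 cells · Probe or stimulus – DAMGO, a submaximal dose followed by a maximal one · Dosing – one concentration per compound · Signal – Fluo4 calcium fluorescence by kinetic imaging, 5 s 1 Hz baseline · Evaluation – per-well B score of integrated baseline-normalized Fluo4 ratio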
TRPC6 inh: mouse TRPC6 channel inhibitors, primary screen, cell-based, HEK293, membrane potential dye; Short transient receptor potential channel 6 (Mus musculus), Q61143; ACh-evoked depolarization; stronger effect = lower value; B-score at 10 µM; 310,000 compounds, 1.1% hits;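 active means B-score under library mean minus 3 SD, initial fluorescence not abnormally high, positive integrated signal ratio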;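 further: B-score derived from integrated fluorescence ratio over the kinetic read; more negative B-score means stronger inhibition of depolarization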
The depositor's hits bear a star.

CC(=O)Nc1ccc(S(=O)(=O)n2cnc(C)c2)cc1 was read as TRPC6 activator inactive, TRPC4 potent inactive, TRPC4 act inactive, TRPC4 inh inactive and TRPC6 inh inactive.
`CCCOc1ccc(C(=O)NC(=S)NNC(=O)c2c(-c3ccccc3)noc2C)cc1` gave TRPC6 activator inactive, TRPC4 potent inactive, TRPC4 act 194*, TRPC4 inh inactive and TRPC6 inh inactive.
For Cc1ccc2c(c1)N(C(=O)CCC(=O)NCC(C)c1ccccc1)CC(C)O2 (stereo not given) the results were TRPC6 activator inactive, TRPC4 potent inactive, TRPC4 act inactive, TRPC4 inh inactive and TRPC6 inh inactive.
CCn1c2ccccc2c2cc(CNCCCN3CCOCC3)ccc21 was read as TRPC6 activator inactive, TRPC4 potent inactive, TRPC4 act inactive, TRPC4 inh inactive and TRPC6 inh -6.3*.
For COc1cc(CNc2ccc3[nH]c(=O)[nH]c3c2)ccc1OCc1ccccc1Cl the results were TRPC6 activator inactive, TRPC4 potent 12*, TRPC4 act inactive, TRPC4 inh inactive and TRPC6 inh inactive.
Cc1ccccc1Nc1nc(NCc2ccco2)c2ccccc2n1 was read as TRPC6 activator inactive, TRPC4 potent inactive, TRPC4 act 49*, TRPC4 inh -9* and TRPC6 inh -5.8*.
C=CCSc1nc2c(c(=O)[nH]c(=O)n2C)n1C/C=C(/C)Cl was read as TRPC6 activator inactive, TRPC4 potent inactive, TRPC4 act inactive, TRPC4 inh -7* and TRPC6 inh inactive.
For COc1cccc(-c2cc(C(=O)N3CC4(C)CC3CC(C)(C)C4)no2)c1 (stereo not given) the results were TRPC6 activator inactive, TRPC4 potent inactive, TRPC4 act inactive, TRPC4 inh inactive and TRPC6 inh inactive.
Screening Cc1ccc(-c2cc(-c3n[nH]c(=S)n3C)c3ccccc3n2)cc1 returned TRPC6 activator inactive, TRPC4 potent 12*, TRPC4 act inactive, TRPC4 inh inactive and TRPC6 inh inactive.
Screening COc1ccc(N2CCN(C(c3cccs3)C(C)NC(=O)C(=O)N3CCCC3)CC2)cc1 (stereo not given) returned TRPC6 activator inactive, TRPC4 potent inactive, TRPC4 act inactive, TRPC4 inh inactive and TRPC6 inh inactive.
For COc1ccc(C(=O)NNC(=O)C(=O)NC2CCCCC2)cc1 the results were TRPC6 activator inactive, TRPC4 potent inactive, TRPC4 act inactive, TRPC4 inh inactive and TRPC6 inh inactive.
`NC(=O)C1CCCN(CCc2ccccc2)C1` (stereo not given) gave TRPC6 activator inactive, TRPC4 potent inactive, TRPC4 act 103*, TRPC4 inh inactive and TRPC6 inh inactive.
For N=C(N)SCc1cn2ccccc2n1 the results were TRPC6 activator inactive, TRPC4 potent 16*, TRPC4 act inactive, TRPC4 inh inactive and TRPC6 inh inactive.
`Cc1ccccc1OCCCc1c(C)n[nH]c1C` gave TRPC6 activator inactive, TRPC4 potent inactive, TRPC4 act inactive and TRPC6 inh inactive.
Screening CCOC(=O)c1cc(-c2cccc([N+](=O)[O-])c2)n[nH]1 returned TRPC6 activator inactive, TRPC4 potent 23*, TRPC4 act inactive, TRPC4 inh inactive and TRPC6 inh inactive.
CCCCC(c1nnnn1CC1CCCO1)N1CCN(Cc2ccccc2)CC1 (stereo not given) was read as TRPC6 activator inactive, TRPC4 potent inactive, TRPC4 act 93*, TRPC4 inh -6* and TRPC6 inh inactive.
C/C(=N\Nc1ccccn1)c1ccc2c(c1)OCO2 was read as TRPC6 activator inactive, TRPC4 potent inactive, TRPC4 act inactive, TRPC4 inh inactive and TRPC6 inh inactive.
`C/C(=N\Nc1ccc(F)cc1F)c1cccs1` gave TRPC6 activator inactive, TRPC4 potent inactive, TRPC4 act inactive, TRPC4 inh inactive and TRPC6 inh inactive.
Screening NC(=O)NCCN1CCN(c2ncc(C(F)(F)F)cc2Cl)CC1 returned TRPC6 activator inactive, TRPC4 potent 15*, TRPC4 act inactive, TRPC4 inh inactive and TRPC6 inh inactive.
N#Cc1c(NCCCO)nc(-c2ccccc2)c2c1CCCC2 was read as TRPC6 activator inactive, TRPC4 potent inactive, TRPC4 act 49*, TRPC4 inh inactive and TRPC6 inh inactive.
For CCOC(=O)CC(NC(=O)c1cc2cc(Br)ccc2oc1=O)c1cccc([N+](=O)[O-])c1 (stereo not given) the results were TRPC6 activator inactive, TRPC4 potent 26*, TRPC4 act inactive, TRPC4 inh inactive and TRPC6 inh inactive.
CCOC(=O)C1(CC2CCCCO2)CCN(Cc2cc3ccccc3[nH]2)CC1 (stereo not given) was read as TRPC6 activator inactive, TRPC4 potent inactive, TRPC4 act 273*, TRPC4 inh inactive and TRPC6 inh inactive.
Screening Cc1cccc(CCN(C(=O)c2snc(C(N)=O)c2N)C(C(=O)NCC2CCCO2)c2ccc(F)cc2)c1 (stereo not given) returned TRPC6 activator inactive, TRPC4 potent inactive, TRPC4 act inactive, TRPC4 inh -7* and TRPC6 inh inactive.
Screening O=C(NC(=S)NNC(=O)c1ccccc1[N+](=O)[O-])c1ccc(Br)cc1 returned TRPC6 activator inactive, TRPC4 potent inactive, TRPC4 act 142*, TRPC4 inh inactive and TRPC6 inh inactive.
For Cc1cc(OCCCCn2ccnc2)cc(C)c1Cl the results were TRPC6 activator inactive, TRPC4 potent inactive, TRPC4 act 141*, TRPC4 inh inactive and TRPC6 inh inactive.
CCOc1ccc(CSC(=N)N)cc1 was read as TRPC6 activator inactive, TRPC4 potent inactive, TRPC4 act inactive, TRPC4 inh inactive and TRPC6 inh inactive.
NC(=S)NNC(=O)COc1ccccc1O was read as TRPC6 activator inactive, TRPC4 potent inactive, TRPC4 act inactive, TRPC4 inh inactive and TRPC6 inh inactive.
`CCOC(=O)N1CCC(NC(=O)c2cn(-c3ccc(OC)cc3)c(=O)c3ccccc23)CC1` gave TRPC6 activator inactive, TRPC4 potent inactive, TRPC4 act inactive, TRPC4 inh inactive and TRPC6 inh inactive.
`CN(C)CCNc1ccc(Cl)cc1[N+](=O)[O-]` gave TRPC6 activator inactive, TRPC4 potent 21*, TRPC4 act inactive, TRPC4 inh inactive and TRPC6 inh inactive.
